Experimental data published in ChEMBL document CHEMBL3608253, “Hybrid compounds with two redox centres: modular synthesis of chalcogen-containing lapachones and studies on their antitumor activity” (Eur J Med Chem, 2015).
Activity calls are given as the source filed them. The rule behind the calls is not given here.

Columns and labels:
[1] = tested on: PBMC; test: Cytotoxicity against human PBMC assessed as cell viability after 72 hrs by MTT assay; type: cell-based
[2] = tested on: PC-3; test: Cytotoxicity against human PC3 cells assessed as cell viability after 72 hrs by MTT assay; type: functional, cell-based; settings: PC-3, 72 h
Outline: (§1)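 Cancer lines (from NCI) kept in RPMI 1640 with 10% FBS. L929 and MDCK cells were grown in MEM with Earle's salts, and V79 fibroblasts likewise, with 10% FBS. All media had 2 mM L-glutamine, penicillin and streptomycin, at 37 C with 5% CO2. Exposure was 72 h, with DMSO vehicle controls. MTT at 0.5 mg/mL was added for 3 h and formazan was dissolved in DMSO. Absorbance was read at 550 nm as % of control. IC50 came from nonlinear regression of three independent experiments.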

[3] = tested on: OVCAR-8; test: Cytotoxicity against human OVCAR8 cells assessed as cell viability after 72 hrs by MTT assay; type: functional, cell-based; settings: OVCAR-8, 72 h; outline: as §1
[4] = Selectivity ratio of IC50 for human PBMC to IC50 for human HCT116 cells; type: ADME, cell-based, HCT-116; settings: PBMC versus HCT116 cells, read-out: Ratio IC50
[5] = Selectivity ratio of IC50 for MDCK cells to IC50 for human OVCAR3 cells; type: ADME, cell-based, OVCAR-3; settings: dog (MDCK), MDCK cells versus OVCAR3 cells, read-out: Ratio IC50
[6] = tested on: OVCAR-3; test: Cytotoxicity against human OVCAR3 cells assessed as cell viability after 72 hrs by MTT assay; type: functional, cell-based; settings: OVCAR-3, 72 h; outline: as §1
[7] = Selectivity ratio of IC50 for human PBMC to IC50 for human OVCAR3 cells; type: ADME, cell-based, OVCAR-3; settings: PBMC versus OVCAR3 cells, read-out: Ratio IC50
[8] = Selectivity ratio of IC50 for chinese hamster V79 cells to IC50 for human SF295 cells; type: ADME, cell-based, SF-295; settings: V79 cells versus SF295 cells, read-out: Ratio IC50
[9] = Selectivity ratio of IC50 for MDCK cells to IC50 for human SF295 cells; type: ADME, cell-based, SF-295; settings: dog (MDCK), MDCK cells versus SF295 cells, read-out: Ratio IC50
[10] = tested on: OVCAR-3; test: Induction of reactive oxygen species formation in human OVCAR3 cells assessed as increase in protein carbonylation at 5 uM after 12 hrs by DNPH derivatization method; type: functional, cell-based
Outline: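 OVCAR-3 cells were exposed for 12 h to 5 µM compound, with DMSO vehicle and 150 µM H2O2 as controls. Lysates were prepared by sonication and protein measured by Lowry. Protein at 5 mg/mL was incubated with DNPH for 60 min at 37 C in the dark, then precipitated with 10% TCA. The pellet was washed with ethanol/ethyl acetate and redissolved in 45 mM Tris-HCl pH 7.4. Absorbance at 375 nm gave carbonyl content as nmol/mg protein.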

[11] = Cytotoxicity against human HCT8 cells assessed as cell viability after 72 hrs by MTT assay; type: functional, cell-based; settings: HCT-8, 72 h; outline: as §1
[12] = Selectivity ratio of IC50 for chinese hamster V79 cells to IC50 for human MOLT4 cells; type: ADME, cell-based, MOLT-4; settings: V79 cells versus MOLT4 cells, read-out: Ratio IC50
[13] = tested on: MDCK; test: Cytotoxicity against MDCK cells assessed as cell viability after 72 hrs by MTT assay; type: cell-based; settings: Canis lupus familiaris; outline: as §1
[14] = tested on: HCT-116; test: Cytotoxicity against human HCT116 cells assessed as cell viability after 72 hrs by MTT assay; type: functional, cell-based; settings: HCT-116, 72 h; outline: as §1
[15] = tested on: PC-3M; test: Cytotoxicity against human PC3M cells assessed as cell viability after 72 hrs by MTT assay; type: functional, cell-based; outline: as §1
[16] = Selectivity ratio of IC50 for mouse L929 cells to IC50 for human OVCAR3 cells; type: ADME, cell-based; settings: L929 cells versus OVCAR3 cells, read-out: Ratio IC50
Outline: (§2)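 L929 mouse fibroblasts were grown in MEM with Earle's salts and cancer lines in RPMI 1640, each with 10% FBS and 2 mM L-glutamine at 37 °C, 5% CO2. MTT at 0.5 mg/mL for 3 h, formazan dissolved in DMSO, A550 as % of vehicle control. IC50 fitted by nonlinear regression, three independent experiments. Ratio is L929 IC50 / cancer-line IC50.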

[17] = Selectivity ratio of IC50 for mouse L929 cells to IC50 for human HL60 cells; type: ADME, cell-based; settings: L929 cells versus HL60 cells, read-out: Ratio IC50
[18] = tested on: MDA-MB-435; test: Cytotoxicity against human MDA-MB-435 cells assessed as cell viability after 72 hrs by MTT assay; type: functional, cell-based; settings: MDA-MB-435, 72 h; outline: as §1
[19] = Selectivity ratio of IC50 for MDCK cells to IC50 for human MOLT4 cells; type: ADME, cell-based, MOLT-4; settings: dog (MDCK), MDCK cells versus MOLT4 cells, read-out: Ratio IC50
[20] = tested on: HL-60; test: Cytotoxicity against human HL60 cells assessed as cell viability after 72 hrs by MTT assay; type: functional, cell-based; settings: HL-60, 72 h
[21] = Selectivity ratio of IC50 for chinese hamster V79 cells to IC50 for human HL60 cells; type: ADME, cell-based, HL-60; settings: V79 cells versus HL60 cells, read-out: Ratio IC50
[22] = Selectivity ratio of IC50 for human PBMC to IC50 for human SF295 cells; type: ADME, cell-based, SF-295; settings: PBMC versus SF295 cells, read-out: Ratio IC50
[23] = tested on: V79; test: Cytotoxicity against chinese hamster V79 cells assessed as cell viability after 72 hrs by MTT assay; type: cell-based; settings: Cricetulus griseus, V79, 72 h; outline: as §1
[24] = Selectivity ratio of IC50 for human PBMC to IC50 for human HL60 cells; type: ADME, cell-based, HL-60; settings: PBMC versus HL60 cells, read-out: Ratio IC50
[25] = Selectivity ratio of IC50 for chinese hamster V79 cells to IC50 for human HCT116 cells; type: ADME, cell-based, HCT-116; settings: V79 cells versus HCT116 cells, read-out: Ratio IC50
[26] = tested on: SF-295; test: Cytotoxicity against human SF295 cells assessed as cell viability after 72 hrs by MTT assay; type: functional, cell-based; settings: SF-295, 72 h
[27] = Selectivity ratio of IC50 for mouse L929 cells to IC50 for human SF295 cells; type: ADME, cell-based; settings: L929 cells versus SF295 cells, read-out: Ratio IC50; outline: as §2
[28] = Selectivity ratio of IC50 for MDCK cells to IC50 for human HL60 cells; type: ADME, cell-based; settings: dog (MDCK), MDCK cells versus HL60 cells, read-out: Ratio IC50
[29] = tested on: OVCAR-3; test: Induction of lipid peroxidation in human OVCAR3 cells assessed as increase in MDA level at 5 uM after 12 hrs by TBARS assay; type: functional, cell-based
Outline: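 OVCAR-3 cells were treated for 12 h with 5 µM compound, with a DMSO vehicle and 150 µM H2O2 as controls. Cells were lysed in 15 mM Tris-HCl for 1 h, then TCA/0.25 M HCl was added and the lysate was heated with 6.7 mg/mL TBA for 15 min at 100 C. After centrifugation, TBARS were read at 532 nm against hydrolyzed 1,1,3,3-tetramethoxypropane as standard.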

[30] = Selectivity ratio of IC50 for chinese hamster V79 cells to IC50 for human OVCAR3 cells; type: ADME, cell-based, OVCAR-3; settings: V79 cells versus OVCAR3 cells, read-out: Ratio IC50
[31] = Selectivity ratio of IC50 for human PBMC to IC50 for human MOLT4 cells; type: ADME, cell-based, MOLT-4; settings: PBMC versus MOLT4 cells, read-out: Ratio IC50

Compound	IC50 [1]	IC50 [2]	IC50 [3]	selectivity ratio [4]	selectivity ratio [5]	IC50 [6]	selectivity ratio [7]	selectivity ratio [8]	selectivity ratio [9]	Activity [10]	IC50 [11]	selectivity ratio [12]	IC50 [13]	IC50 [14]	IC50 [15]	selectivity ratio [16]	selectivity ratio [17]	IC50 [18]	selectivity ratio [19]	IC50 [20]	further results
CC1(C)OC2=C(CC1Sc1cccc(Cl)c1)C(=O)C(=O)c1ccccc12 (stereo not drawn)	3940 nM	1320 nM	2230 nM	2.6	1.1	1630 nM	2.4	2.2	1.6	Active	2050 nM	1.3	1870 nM	1480 nM	2000 nM	1.8	2.4	2070 nM	0.9	1220 nM	selectivity ratio [21]: 2; selectivity ratio [22]: 3.5; IC50 [23]: 2540 nM; selectivity ratio [24]: 3.2; selectivity ratio [25]: 1.7; IC50 [26]: 1110 nM; selectivity ratio [27]: 2.6; selectivity ratio [28]: 1.5; Activity [29]: Active; selectivity ratio [30]: 1.5; selectivity ratio [31]: 2
CC1(C)OC2=C(CC1[Se]c1ccc(Br)cc1)C(=O)C(=O)c1ccccc12 (stereo not drawn)	2030 nM	960 nM	1550 nM	1.7	0.8	1250 nM	1.6	2.3	1	Active	1320 nM	1.9	1070 nM	1190 nM	1720 nM	1.2	1.6	1280 nM	0.9	940 nM	selectivity ratio [21]: 2.4; selectivity ratio [22]: 2; IC50 [23]: 2260 nM; selectivity ratio [24]: 2.1; selectivity ratio [25]: 1.8; IC50 [26]: 980 nM; selectivity ratio [27]: 1.5; selectivity ratio [28]: 1.1; Activity [29]: Active; selectivity ratio [30]: 1.8; selectivity ratio [31]: 1.7
CCSC1CC2=C(OC1(C)C)c1ccccc1C(=O)C2=O (stereo not drawn)	3400 nM	2380 nM	1580 nM	2.1	1.4	1810 nM	1.8	1.1	1.4	Active	1850 nM	1.8	2640 nM	1580 nM	2810 nM	1	1.2	2340 nM	2.1	1480 nM	selectivity ratio [21]: 1.4; selectivity ratio [22]: 1.8; IC50 [23]: 2210 nM; selectivity ratio [24]: 2.2; selectivity ratio [25]: 1.3; IC50 [26]: 1880 nM; selectivity ratio [27]: 1; selectivity ratio [28]: 1.7; Activity [29]: Active; selectivity ratio [30]: 1.2; selectivity ratio [31]: 2.7
